# Results taken from ChEMBL document CHEMBL2157972, “Selenophene-containing inhibitors of type IIA bacterial topoisomerases” (J Med Chem, 2011).
# Columns and labels:
# [1] = tested on: Staphylococcus aureus; test: Antibacterial activity against methicillin-resistant Staphylococcus aureus ATCC 700699; type: functional
# Summary of the method: (§1)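 Read-out is the minimum inhibitory concentration (MIC), reported in μg/mL, from standard antimicrobial susceptibility testing.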
# [2] = tested on: Staphylococcus aureus; test: Antibacterial activity against methicillin-sensitive Staphylococcus aureus ATCC 29213; type: functional; summary of the method: as §1
# [3] = molecular target: DNA gyrase (Staphylococcus aureus, UniProt P0A0K8+P20831); test: Inhibition of Staphylococcus aureus DNA gyrase by supercoiling assay; type: protein-complex assay
# [4] = Inhibition of Staphylococcus aureus topoisomerase 4 by decatenation assay
# Summary of the method: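 Enzyme activity was measured by topoisomerase IV decatenation using S. aureus enzyme. Inhibition is reported as a concentration in μM.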
# [5] = Cytotoxicity against human Hep2 cell line after 72 hrs; type: cell-based; details: HEp-2 cells
# Summary of the method: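 Human laryngeal epidermoid carcinoma Hep2 cells were exposed for 72 h.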
# [6] = tested on: Staphylococcus aureus; test: Antibacterial activity against fluoroquinolone resistant Staphylococcus aureus 1-FQR2M BK2384 expressing GyrA Ser84Leu mutant and GrlA Ser80Phe mutant; type: functional; summary of the method: as §1
# [7] = tested on: Staphylococcus aureus; test: Antibacterial activity against fluoroquinolone resistant Staphylococcus aureus 2-FQR2M NY2746 expressing GyrA Ser84Leu mutant and GrlA Ser80Phe mutant; type: functional; summary of the method: as §1
# [8] = tested on: Staphylococcus aureus; test: Antibacterial activity against fluoroquinolone resistant Staphylococcus aureus 3-FQR3M ATCC 700699 expressing GyrA Ser84Leu mutant and Glu409Lys mutant and GrlA Ser80Phe mutant; type: functional; summary of the method: as §1
# [9] = tested on: Staphylococcus aureus; test: Antibacterial activity against fluoroquinolone resistant Staphylococcus aureus 4-FQR3M BSA643 expressing GyrA Ser84Leu mutant and GrlA Ser80Tyr and Glu84Gly mutant; type: functional; summary of the method: as §1
# [10] = tested on: Staphylococcus aureus; test: Antibacterial activity against fluoroquinolone resistant Staphylococcus aureus 5-FQR4M BSA678 expressing GyrA Ser84Leu and Ser85Pro mutant and GrlA Ser80Phe and Glu84Lys mutant; type: functional; summary of the method: as §1
# [11] = Cytotoxicity against […] CHO cell line after 72 hrs; type: cell-based, Cricetulus griseus; details: chinese hamster, CHO cells
# [12] = Cytotoxicity against human HeLa cell line after 72 hrs; type: cell-based; details: HeLa cells
# [13] = Cytotoxicity against human HepG2 cell line after 72 hrs; type: cell-based; details: HepG2 cells
# [14] = tested on: Staphylococcus aureus; test: Antimicrobial activity against fluoroquinolone sensitive Staphylococcus aureus; type: functional
# Summary of the method: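 Standard susceptibility testing. The read-out is the minimum inhibitory concentration, reported in μg/mL.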
# [15] = tested on: Staphylococcus aureus; test: Antimicrobial activity against fluoroquinolone resistant Staphylococcus aureus; type: functional; summary of the method: as §1
Structure (SMILES),MIC [1] [µg/mL],MIC [2] [µg/mL],IC50 [3] [µM],CC50 at 72 h [5] [µM],other results
COC(=O)[C@H]1CN(CCSc2ccco2)CC[C@H]1CCC(=O)c1ccnc2ccc(OC)cc12,> 32,–,–,–,–
COC(=O)[C@H]1CN(CCSc2cccs2)CC[C@H]1CCC(=O)c1ccnc2ccc(OC)cc12,> 32,–,–,–,–
COC(=O)[C@H]1CN(CCSc2sccc2P(=O)(OC(C)C)OC(C)C)CC[C@H]1CCC(=O)c1ccnc2ccc(OC)cc12,> 32,–,–,–,–
COC(=O)[C@H]1CN(CCSc2ccc[se]2)CC[C@H]1CCC(=O)c1ccnc2ccc(OC)cc12,> 32,–,–,–,–
COC(=O)[C@H]1CN(CCS(=O)(=O)c2ccc[se]2)CC[C@H]1CCC(=O)c1ccnc2ccc(OC)cc12,> 32,–,–,–,–
COC(=O)[C@H]1CN(CCSc2ccc(C(F)F)[se]2)CC[C@H]1CCC(=O)c1ccnc2ccc(OC)cc12,> 32,–,–,–,–
COC(=O)[C@H]1CN(CCSc2ccc(C#N)[se]2)CC[C@H]1CCC(=O)c1ccnc2ccc(OC)cc12,> 32,–,–,–,–
COC(=O)[C@H]1CN(CCC(=O)N2CCCCC2)CC[C@H]1CCC(=O)c1ccnc2ccc(OC)cc12,> 32,–,–,–,–
COc1ccc2nccc([C@H](O)CC[C@@H]3CCN(CCSc4ccc[se]4)C[C@@H]3C(=O)O)c2c1 (mixture of isomers),0.5,0.5,0.7,> 100,IC50 [4]: 69 µM; MIC [6]: 1 µg/mL; MIC [7]: 1 µg/mL; MIC [8]: 0.5 µg/mL; MIC [9]: 1 µg/mL; MIC [10]: 2 µg/mL; CC50 at 72 h [11]: > 100 µM; CC50 at 72 h [12]: > 100 µM; CC50 at 72 h [13]: > 100 µM
COc1ccc2nccc([C@@H](O)CC[C@@H]3CCN(CCSc4ccc[se]4)C[C@@H]3C(=O)O)c2c1 (mixture of isomers),0.25,0.25,0.4,> 100,IC50 [4]: 64 µM; MIC [6]: 0.25 µg/mL; MIC [7]: 0.5 µg/mL; MIC [8]: 0.25 µg/mL; MIC [9]: 0.5 µg/mL; MIC [10]: 1 µg/mL; CC50 at 72 h [11]: > 100 µM; CC50 at 72 h [12]: > 100 µM; CC50 at 72 h [13]: > 100 µM
COc1ccc2nccc([C@H](O)CC[C@@H]3CCN(CCS(=O)(=O)c4ccc[se]4)C[C@@H]3C(=O)O)c2c1 (mixture of isomers),> 64,> 64,–,> 100,–
COc1ccc2nccc([C@@H](O)CC[C@@H]3CCN(CCS(=O)(=O)c4ccc[se]4)C[C@@H]3C(=O)O)c2c1 (mixture of isomers),> 64,> 64,> 100,> 100,–
COc1ccc2nccc([C@@H](O)CC[C@@H]3CCN(CCSc4ccc(C(F)F)[se]4)C[C@@H]3C(=O)O)c2c1 (mixture of isomers),16,32,21.2,39,–
COc1ccc2nccc([C@H](O)CC[C@@H]3CCN(CCSc4ccc(C=O)[se]4)C[C@@H]3C(=O)O)c2c1 (mixture of isomers),16,16,8.9,> 100,–
COc1ccc2nccc([C@H](O)CC[C@@H]3CCN(CCSc4ccc(C#N)[se]4)C[C@@H]3C(=O)O)c2c1 (mixture of isomers),> 64,> 64,–,65,–
COc1ccc2nccc([C@@H](O)CC[C@@H]3CCN(CCSc4ccc(C#N)[se]4)C[C@@H]3C(=O)O)c2c1 (mixture of isomers),32,32,36.6,48,–
COc1ccc2nccc(C(O)CC[C@@H]3CCN(CCSc4ccc(C(=O)O)[se]4)C[C@@H]3C(=O)O)c2c1 (mixture of isomers),> 64,> 64,> 100,> 100,–
COc1ccc2nccc(C(O)CC[C@@H]3CCN(CCC(=O)N4CCCCC4)C[C@@H]3C(=O)O)c2c1 (mixture of isomers),32,32,10.6,> 100,–
COc1ccc2nccc([C@H](O)CC[C@@H]3CCN(CCSc4cccs4)C[C@@H]3C(=O)O)c2c1 (mixture of isomers),0.5,1,3.3,> 100,IC50 [4]: 23 µM; MIC [6]: 1 µg/mL; MIC [7]: 1 µg/mL; MIC [8]: 0.5 µg/mL; MIC [9]: 1 µg/mL; MIC [10]: 4 µg/mL; CC50 at 72 h [11]: > 100 µM; CC50 at 72 h [12]: > 100 µM; CC50 at 72 h [13]: > 100 µM
COc1ccc2nccc([C@@H](O)CC[C@@H]3CCN(CCSc4cccs4)C[C@@H]3C(=O)O)c2c1 (mixture of isomers),0.13,0.25,1.4,> 100,MIC90 [14]: 1 µg/mL; MIC90 [15]: 0.5 µg/mL; IC50 [4]: 45 µM; MIC [6]: 0.25 µg/mL; MIC [7]: 0.25 µg/mL; MIC [8]: 0.13 µg/mL; MIC [9]: 0.25 µg/mL; MIC [10]: 0.5 µg/mL; CC50 at 72 h [11]: > 100 µM; CC50 at 72 h [12]: > 100 µM; CC50 at 72 h [13]: > 100 µM
COc1ccc2nccc([C@H](O)CC[C@@H]3CCN(CCSc4sccc4P(=O)(OC(C)C)OC(C)C)C[C@@H]3C(=O)O)c2c1 (mixture of isomers),> 64,> 64,–,34,–
COc1ccc2nccc([C@@H](O)CC[C@@H]3CCN(CCSc4sccc4P(=O)(OC(C)C)OC(C)C)C[C@@H]3C(=O)O)c2c1 (mixture of isomers),> 64,> 64,> 100,> 98,–
COc1ccc2nccc([C@H](O)CC[C@@H]3CCN(CCSc4sccc4P(=O)(O)O)C[C@@H]3C(=O)O)c2c1 (mixture of isomers),> 64,> 64,> 100,> 100,–
COc1ccc2nccc([C@@H](O)CC[C@@H]3CCN(CCSc4sccc4P(=O)(O)O)C[C@@H]3C(=O)O)c2c1 (mixture of isomers),> 64,> 64,–,> 94,–
O=C(O)c1cn(C2CC2)c2cc(N3CCNCC3)c(F)cc2c1=O [CIPROFLOXACIN],64,0.25,–,> 100,IC50 [4]: 3 µM; MIC [6]: 64 µg/mL; MIC [7]: 256 µg/mL; MIC [8]: 64 µg/mL; MIC [9]: 256 µg/mL; MIC [10]: 128 µg/mL
CO/N=C1\CN(c2nc3c(cc2F)c(=O)c(C(=O)O)cn3C2CC2)CC1CN (configuration not stated) [GEMIFLOXACIN],4,0.03,–,–,IC50 [4]: 0.4 µM; MIC [6]: 1 µg/mL; MIC [7]: 32 µg/mL; MIC [8]: 4 µg/mL; MIC [9]: 32 µg/mL; MIC [10]: 64 µg/mL
COc1c(N2C[C@@H]3CCCN[C@@H]3C2)c(F)cc2c(=O)c(C(=O)O)cn(C3CC3)c12 [MOXIFLOXACIN],4,0.06,–,> 100,IC50 [4]: 1 µM; MIC [6]: 1 µg/mL; MIC [7]: 8 µg/mL; MIC [8]: 4 µg/mL; MIC [9]: 16 µg/mL; MIC [10]: > 64 µg/mL
